Results: ChEMBL document CHEMBL1687823, “PA-824 exhibits time-dependent activity in a murine model of tuberculosis” (Antimicrob Agents Chemother, 2011)
Activity calls are given as the source filed them. No cut-off for these calls is given here.

Tests used:
[1] = tested on: Mycobacterium tuberculosis; assay: fT>MIC for >= 1 log reduction in CFU count in Mycobacterium tuberculosis H37Rv in using simulated dose of at 200 mg assessed as time during compound concentration exceeds MIC of 0.12500 ug/ml assuming 15% unbound compound concentration by one compartment human pharmacokinetic model; type: functional
How it was run: (§1)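 A one-compartment PK model was fitted to human data to get median parameters. It simulated steady-state total and free concentrations for 100, 200 or 400 mg once daily, assuming 5, 7, 10 or 15% unbound drug. Free T>MIC was computed against MICs of 0.03125–0.25 µg/ml and compared with the mouse-derived T>MIC target for 1-log10 kill.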

[2] = tested on: Mycobacterium tuberculosis; assay: fT>MIC for >= 1 log reduction in CFU count in Mycobacterium tuberculosis H37Rv in using simulated dose of at 400 mg assessed as time during compound concentration exceeds MIC of 0.25000 ug/ml assuming 5% unbound compound concentration by one compartment human pharmacokinetic model; type: functional
How it was run: (§2)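 Human steady-state simulation: one-compartment PK model fitted to patient data, chosen by AIC. Median PK parameters used to simulate total and free concentrations, assuming 5, 7, 10 or 15% unbound, for 100, 200 and 400 mg once daily. Free levels compared with MICs of 0.03125 to 0.25 µg/ml to give %T>MIC; T>MIC is the cumulative percentage of the dosing interval above MIC.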

[3] = AUC (0 to t) in mouse at 100 or 50 mg/kg, po administered as single dose; type: ADME, organism-based; set-up: dose 50 mg/kg, route oral; details: plasma
[4] = tested on: Mycobacterium tuberculosis; assay: fT>MIC for >= 1 log reduction in CFU count in Mycobacterium tuberculosis H37Rv in using simulated dose of at 100 mg assessed as time during compound concentration exceeds MIC of 0.25000 ug/ml assuming 7% unbound compound concentration by one compartment human pharmacokinetic model; type: functional; how it was run: as §1
[5] = Elimination half life in BALB/c mouse up to 1456 mg/kg, po administered as single dose; type: ADME, organism-based; set-up: route oral; details: in vivo, read-out: beta t1/2 (converted)
How it was run: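 Uninfected 6-week female BALB/c mice received single oral gavage doses of 3–1,458 mg/kg as a cyclodextrin-micelle suspension. Three mice per time point were bled by cardiac puncture under isoflurane at 0.5–120 h. Serum levels were measured by validated HPLC-UV (standards 0.20–50 µg/ml).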

[6] = tested on: Mycobacterium tuberculosis; assay: fT>MIC for >= 1 log reduction in CFU count in Mycobacterium tuberculosis H37Rv in using simulated dose of at 200 mg assessed as time during compound concentration exceeds MIC of 0.25000 ug/ml assuming 15% unbound compound concentration by one compartment human pharmacokinetic model; type: functional; how it was run: as §1
[7] = tested on: Mycobacterium tuberculosis; assay: fT>MIC for >= 1 log reduction in CFU count in Mycobacterium tuberculosis H37Rv in using simulated dose of at 400 mg assessed as time during compound concentration exceeds MIC of 0.03125 ug/ml assuming 15% unbound compound concentration by one compartment human pharmacokinetic model; type: functional; how it was run: as §1
[8] = tested on: Mycobacterium tuberculosis; assay: fT>MIC for >= 1 log reduction in CFU count in Mycobacterium tuberculosis H37Rv in using simulated dose of at 400 mg assessed as time during compound concentration exceeds MIC of 0.06250 ug/ml assuming 5% unbound compound concentration by one compartment human pharmacokinetic model; type: functional; how it was run: as §2
[9] = tested on: Mycobacterium tuberculosis; assay: fT>MIC for >= 1 log reduction in CFU count in Mycobacterium tuberculosis H37Rv in using simulated dose of at 400 mg assessed as time during compound concentration exceeds MIC of 0.12500 ug/ml assuming 15% unbound compound concentration by one compartment human pharmacokinetic model; type: functional; how it was run: as §2
[10] = tested on: Mycobacterium tuberculosis; assay: fT>MIC for >= 1 log reduction in CFU count in Mycobacterium tuberculosis H37Rv in using simulated dose of at 100 mg assessed as time during compound concentration exceeds MIC of 0.25000 ug/ml assuming 15% unbound compound concentration by one compartment human pharmacokinetic model; type: functional; how it was run: as §1
[11] = tested on: Mycobacterium tuberculosis; assay: fT>MIC for >= 1 log reduction in CFU count in Mycobacterium tuberculosis H37Rv in using simulated dose of at 200 mg assessed as time during compound concentration exceeds MIC of 0.25000 ug/ml assuming 7% unbound compound concentration by one compartment human pharmacokinetic model; type: functional; how it was run: as §1
[12] = tested on: Mycobacterium tuberculosis; assay: fT>MIC for >= 1 log reduction in CFU count in Mycobacterium tuberculosis H37Rv in using simulated dose of at 200 mg assessed as time during compound concentration exceeds MIC of 0.03125 ug/ml assuming 15% unbound compound concentration by one compartment human pharmacokinetic model; type: functional; how it was run: as §1
[13] = tested on: Mycobacterium tuberculosis; assay: Antitubercular activity against Mycobacterium tuberculosis H37Rv infected in BALB/c mouse assessed as reduction in log10 CFU count at 96 mg/kg, po for 5 days relative to control; type: functional
[14] = tested on: Mycobacterium tuberculosis; assay: fT>MIC for >= 1 log reduction in CFU count in Mycobacterium tuberculosis H37Rv in using simulated dose of at 400 mg assessed as time during compound concentration exceeds MIC of 0.03125 ug/ml assuming 10% unbound compound concentration by one compartment human pharmacokinetic model; type: functional; how it was run: as §1
[15] = tested on: Mycobacterium tuberculosis; assay: fT>MIC for >= 1 log reduction in CFU count in Mycobacterium tuberculosis H37Rv in using simulated dose of at 100 mg assessed as time during compound concentration exceeds MIC of 0.06250 ug/ml assuming 10% unbound compound concentration by one compartment human pharmacokinetic model; type: functional; how it was run: as §1
[16] = tested on: Mycobacterium tuberculosis; assay: fT>MIC for >= 1 log reduction in CFU count in Mycobacterium tuberculosis H37Rv in using simulated dose of at 200 mg assessed as time during compound concentration exceeds MIC of 0.06250 ug/ml assuming 5% unbound compound concentration by one compartment human pharmacokinetic model; type: functional; how it was run: as §1
[17] = tested on: Mycobacterium tuberculosis; assay: fT>MIC for >= 1 log reduction in CFU count in Mycobacterium tuberculosis H37Rv in using simulated dose of at 100 mg assessed as time during compound concentration exceeds MIC of 0.03125 ug/ml assuming 7% unbound compound concentration by one compartment human pharmacokinetic model; type: functional; how it was run: as §1
[18] = tested on: Mycobacterium tuberculosis; assay: fT>MIC for >= 1 log reduction in CFU count in Mycobacterium tuberculosis H37Rv in using simulated dose of at 100 mg assessed as time during compound concentration exceeds MIC of 0.12500 ug/ml assuming 15% unbound compound concentration by one compartment human pharmacokinetic model; type: functional; how it was run: as §1
[19] = tested on: Mycobacterium tuberculosis; assay: fT>MIC for >= 1 log reduction in CFU count in Mycobacterium tuberculosis H37Rv in using simulated dose of at 200 mg assessed as time during compound concentration exceeds MIC of 0.25000 ug/ml assuming 10% unbound compound concentration by one compartment human pharmacokinetic model; type: functional; how it was run: as §1
[20] = tested on: Mycobacterium tuberculosis; assay: fT>MIC for >= 1 log reduction in CFU count in Mycobacterium tuberculosis H37Rv in using simulated dose of at 100 mg assessed as time during compound concentration exceeds MIC of 0.03125 ug/ml assuming 15% unbound compound concentration by one compartment human pharmacokinetic model; type: functional; how it was run: as §1
[21] = tested on: Mycobacterium tuberculosis; assay: Antitubercular activity against Mycobacterium tuberculosis H37Rv infected in BALB/c mouse at 12.5 mg/kg, po for 5 days relative to control; type: functional, organism-based; set-up: dose 12.5 mg/kg

## O=[N+]([O-])c1cn2c(n1)OC[C@@H](OCc1ccc(OC(F)(F)F)cc1)C2 [PRETOMANID]
[1]
  fT>MIC: 67%
[2]
  fT>MIC: 0%
[3]
  AUC(0-t): 70400 ng·h/mL
[4]
  fT>MIC: 0%
[5]
  half-life: 4 h
[6]
  fT>MIC: 6%
[7]
  fT>MIC: 100%
[8]
  fT>MIC: 100%
[9]
  fT>MIC: 100%
[10]
  fT>MIC: 0%
[11]
  fT>MIC: 0%
[12]
  fT>MIC: 100%
[13]
  log10cfu: 2
[14]
  fT>MIC: 100%
[15]
  fT>MIC: 46%
[16]
  fT>MIC: 46%
[17]
  fT>MIC: 67%
[18]
  fT>MIC: 6%
[19]
  fT>MIC: 0%
[20]
  fT>MIC: 100%
[21]
  Activity: Active
